Data set [1] addresses T1, Sodium-dependent proline transporter (Homo sapiens, UniProt Q99884).
T1 sequence (Q99884 whole entry): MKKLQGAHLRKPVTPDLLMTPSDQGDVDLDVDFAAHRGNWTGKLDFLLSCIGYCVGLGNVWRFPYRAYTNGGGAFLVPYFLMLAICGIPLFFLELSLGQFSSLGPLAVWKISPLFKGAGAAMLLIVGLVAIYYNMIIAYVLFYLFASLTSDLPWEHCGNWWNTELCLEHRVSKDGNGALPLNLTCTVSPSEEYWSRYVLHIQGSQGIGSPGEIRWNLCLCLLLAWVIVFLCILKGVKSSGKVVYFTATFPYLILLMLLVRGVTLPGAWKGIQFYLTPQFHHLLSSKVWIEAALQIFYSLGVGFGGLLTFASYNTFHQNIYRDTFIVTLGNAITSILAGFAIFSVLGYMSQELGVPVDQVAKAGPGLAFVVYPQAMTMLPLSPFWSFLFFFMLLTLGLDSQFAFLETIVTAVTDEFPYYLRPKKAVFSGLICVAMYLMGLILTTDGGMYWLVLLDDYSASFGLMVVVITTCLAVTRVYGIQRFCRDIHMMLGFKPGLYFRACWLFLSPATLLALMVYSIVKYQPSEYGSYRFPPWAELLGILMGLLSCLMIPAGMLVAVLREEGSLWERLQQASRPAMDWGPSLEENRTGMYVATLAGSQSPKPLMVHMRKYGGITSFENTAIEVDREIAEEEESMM
As to the kind of experiment: Inhibition of human high-affinity L-proline transporter expressed in COS1 cells by [3H]proline uptake assay. It counts as cell-based, COS-1.

Data set [2] is described as follows: Stability in mouse liver homogenates assessed as remaining parent compound level after 30 mins. The data set is classed as ADME, tissue-based. The note with it: liver homogenate, read-out: Stability. The gist of the method:
(§1)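 Compound incubated 30 min with S9 fraction of mouse liver homogenate; parent compound remaining measured.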

Data set [3] in a line: Protein binding in plasma (unknown origin) by equilibrium dialysis assay. The data set is classed as ADME, cell-free. The following applies: read-out: PPB (converted). In short, it runs like this:
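Plasma protein binding measured by equilibrium dialysis.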
On the technique in general: In equilibrium dialysis free small molecules cross a membrane that holds back macromolecules.

In data set [4] the test system is Mus musculus. Description: Induction of cognitive improvement in albino C57BL/6 mouse trace conditioning model assessed as improvement in response to conditioned stimulus at 100 mg/kg, po. The data set is classed as functional, organism-based. Set-up: dose 100 mg/kg. The gist of the method: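 C57 mice (n = 13) given 100 mpk PO alongside a vehicle control group; fear conditioning with context freezing portion scored as response to conditioned stimulus; statistical comparison with vehicle by P value.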

Data set [5] deals with T2, Sodium-dependent dopamine transporter (Homo sapiens, UniProt Q01959). Description: Inhibition of DAT (unknown origin) at 10 uM.
T2 sequence (Q01959 whole entry): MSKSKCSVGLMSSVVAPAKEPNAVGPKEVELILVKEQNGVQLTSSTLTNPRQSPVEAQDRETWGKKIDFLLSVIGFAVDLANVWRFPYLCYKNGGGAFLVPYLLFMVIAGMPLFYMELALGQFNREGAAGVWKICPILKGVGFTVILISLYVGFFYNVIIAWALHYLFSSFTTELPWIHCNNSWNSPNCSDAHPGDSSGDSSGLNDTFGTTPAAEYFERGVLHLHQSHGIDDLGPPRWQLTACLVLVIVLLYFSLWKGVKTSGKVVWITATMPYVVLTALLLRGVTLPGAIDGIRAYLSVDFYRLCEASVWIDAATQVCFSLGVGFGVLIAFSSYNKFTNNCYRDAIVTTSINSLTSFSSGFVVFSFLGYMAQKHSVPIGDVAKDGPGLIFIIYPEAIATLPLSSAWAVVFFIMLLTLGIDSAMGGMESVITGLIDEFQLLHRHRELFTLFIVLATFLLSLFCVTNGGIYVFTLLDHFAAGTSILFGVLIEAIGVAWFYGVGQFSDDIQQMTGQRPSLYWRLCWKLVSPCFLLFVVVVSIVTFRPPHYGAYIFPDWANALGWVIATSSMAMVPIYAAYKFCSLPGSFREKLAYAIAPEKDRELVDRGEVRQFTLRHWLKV
Data set [6] has as its system Mus musculus. As to the kind of experiment: Toxicity in albino C57BL/6 mouse at 100 mg/kg, po. It counts as organism-based. Set-up: dose 100 mg/kg, route oral. The note with it: in vivo.
Data set [7] can be described thus: AUC (0 to infinity) in albino C57BL/6 mouse at 100 mg/kg, po. The following applies: plasma. Details: time infinity, dose 100 mg/kg, route oral. The data set is classed as ADME, organism-based. In short, it runs like this:
(§2)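 Single oral administration at 100 mpk to C57BL/6 albino mice; plasma exposure parameters (Tmax, Cmax, AUC) derived.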

Data set [8] in a line: Cmax in albino C57BL/6 mouse at 100 mg/kg, po. The following applies: in vivo. It counts as ADME, organism-based. Details: dose 100 mg/kg, route oral. The gist of the method: as §2
Data set [9] is described as follows: Stability in mouse liver S9 fraction assessed as remaining parent compound level after 30 mins. The data set is classed as ADME, subcellular. The following applies: read-out: Stability. The gist of the method:
as §1

Data set [10] is described as follows: Tmax in albino C57BL/6 mouse at 100 mg/kg, po. Details: dose 100 mg/kg, route oral. The note with it: in vivo. The data set is classed as ADME, organism-based. The gist of the method:
as §2

The nature of data set [11]: Ratio of drug level in brain to plasma in albino C57BL/6 mouse at 100 mg/kg, po after 6 hrs. It counts as ADME, organism-based. Details: dose 100 mg/kg, route oral. The note with it: read-out: BPR.
Data set [12] in a line: Drug level in albino C57BL/6 mouse brain at 100 mg/kg, po after 6 hrs. The following applies: read-out: Drug uptake. Set-up: dose 100 mg/kg, route oral. The data set is classed as ADME, organism-based.
Data set [13] deals with Mus musculus. As to the kind of experiment: Toxicity in albino C57BL/6 mouse assessed as effect on open field trial parameters at 100 mg/kg, po. It counts as organism-based. The following applies: in vivo. Details: dose 100 mg/kg, route oral.
The target of data set [14] is T2, Sodium-dependent dopamine transporter. As to the kind of experiment: Inhibition of DAT (unknown origin).
Data set [15] concerns Mus musculus. As to the kind of experiment: Toxicity in mouse assessed as induction of lethargy at 1 mg/kg, iv. Details: dose 1 mg/kg, route intravenous. The data set is classed as organism-based. The following applies: in vivo. In short, it runs like this:
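Mice dosed IV at 1 mpk and observed for lethargy.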

The target of the next data set is hERG (KCNH2) (Homo sapiens, UniProt Q12809). As to the kind of experiment: Inhibition of human ERG at 10 uM.
Sequence of hERG (KCNH2) (Q12809 whole entry): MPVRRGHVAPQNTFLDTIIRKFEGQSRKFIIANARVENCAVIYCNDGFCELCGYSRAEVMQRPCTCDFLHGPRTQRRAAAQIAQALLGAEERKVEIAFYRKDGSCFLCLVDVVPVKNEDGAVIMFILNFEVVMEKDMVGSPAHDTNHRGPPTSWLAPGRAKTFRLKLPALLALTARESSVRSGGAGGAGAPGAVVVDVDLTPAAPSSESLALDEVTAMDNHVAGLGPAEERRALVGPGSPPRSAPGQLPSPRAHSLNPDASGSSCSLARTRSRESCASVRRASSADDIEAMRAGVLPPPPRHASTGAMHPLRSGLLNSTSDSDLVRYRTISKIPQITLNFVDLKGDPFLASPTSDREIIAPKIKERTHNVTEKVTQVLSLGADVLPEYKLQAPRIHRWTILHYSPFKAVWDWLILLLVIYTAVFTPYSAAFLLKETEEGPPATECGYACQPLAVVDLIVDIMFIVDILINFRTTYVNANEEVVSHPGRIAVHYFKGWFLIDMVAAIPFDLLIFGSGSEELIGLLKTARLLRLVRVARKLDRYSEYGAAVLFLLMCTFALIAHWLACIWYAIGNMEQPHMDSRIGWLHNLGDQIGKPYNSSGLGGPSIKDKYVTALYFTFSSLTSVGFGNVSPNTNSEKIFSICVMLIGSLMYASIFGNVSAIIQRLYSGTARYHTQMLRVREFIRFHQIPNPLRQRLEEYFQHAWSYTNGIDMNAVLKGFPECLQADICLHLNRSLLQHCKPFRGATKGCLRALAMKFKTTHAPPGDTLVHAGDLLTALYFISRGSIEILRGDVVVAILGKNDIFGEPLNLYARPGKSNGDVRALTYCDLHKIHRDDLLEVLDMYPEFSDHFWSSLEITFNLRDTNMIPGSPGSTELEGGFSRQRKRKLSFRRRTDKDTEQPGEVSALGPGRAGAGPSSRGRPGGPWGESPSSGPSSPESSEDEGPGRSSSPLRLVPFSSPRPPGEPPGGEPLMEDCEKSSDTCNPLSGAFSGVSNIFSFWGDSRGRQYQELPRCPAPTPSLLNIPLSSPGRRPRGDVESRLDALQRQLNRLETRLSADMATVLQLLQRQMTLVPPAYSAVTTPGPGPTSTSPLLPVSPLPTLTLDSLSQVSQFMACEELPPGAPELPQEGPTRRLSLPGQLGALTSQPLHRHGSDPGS
Data set [16] is described as follows: Inhibition of GlyT (unknown origin). Set-up: species or system Homo sapiens.

This is an account of results in ChEMBL document CHEMBL3352673, “Novel inhibitors of the high-affinity L-proline transporter as potential therapeutic agents for the treatment of cognitive disorders” (Bioorg Med Chem Lett, 2014).

Calls of active or inactive are those of the source. No cut-off for these calls is given here.

The IC50 is the concentration at which inhibition is half-maximal. High values mean a need for much substance, low ones inhibition by little substance. In general, inhibition refers to the share of the control response that was lost under treatment. As a reminder, the AUC(0-inf) is total exposure, with the tail of the curve extrapolated. By Cmax is commonly meant the maximum level reached in the sampled fluid or tissue. What is called Tmax is the time at which the peak concentration occurs.

In turn, `O=C(O)C1CN(c2ncccn2)CCN1C(=O)c1ccc(-c2cccc(Cl)c2)cc1` (stereo not given) gave an IC50 in data set [1] of 128 nM.

`Cc1csc(-c2ccc(C(=O)N3CCN(c4ncccn4)CC3)cc2)c1`: the half-maximal inhibitory concentration (IC50) in [1] worked out at 34 nM.

`O=C(c1ccc(-c2ccccc2C(F)(F)F)cc1)N1CCN(c2ncccn2)CC1` registered an IC50 in [1] of 1260 nM.

As to `O=C(c1ccc(-c2ccccc2)cc1)N1CCN(c2nccs2)CC1`, half-maximal inhibition in [1] (IC50) required 146 nM.

Molecule `O=C(c1ccc(-c2ccccc2)cc1)N1CCN(c2cccnn2)CC1` displayed an IC50 in data set [1] of 5000 nM.

Molecule `O=C(c1cccc(-c2ccccc2)c1)N1CCN(c2ncccn2)CC1` registered an IC50 in data set [1] of 1880 nM.

In turn, `N#Cc1cccc(-c2ccc(C(=O)N3CCN(c4ncccn4)CC3)cc2)c1` showed an IC50 in data set [1] of 190 nM.

On to `N#Cc1ccc(-c2ccc(C(=O)N3CCN(c4ncccn4)CC3)cc2)cc1`, for which, in data set [1], 190 nM corresponded to half-maximal inhibition (IC50).

Take `Cc1ccnc(N2CCN(C(=O)c3ccc(-c4ccccc4)cc3)CC2)n1`: 270 nM corresponded to half-maximal inhibition in data set [1] (IC50).

Consider `O=C(c1ccc(NCc2ccccc2)cc1)N1CCN(c2ncccn2)CC1`, for which the remaining at 0.5 h in [2] was determined as 63%. For the same molecule, in data set [1], half-maximal inhibition (IC50) required 870 nM. For the same molecule, in data set [3], the fraction unbound is 0.05.

Turning to `O=C(c1ccc(-c2ccccc2)cc1)N1CCN(c2ncccn2)CC1`, in data set [1], 280 nM corresponded to half-maximal inhibition (IC50).

For `O=C(c1ccc(OCc2ccccc2)cc1)N1CCN(c2ncccn2)CC1`, in data set [2], the remaining at 0.5 h was 45%. In [1], this molecule came in with an IC50 of 270 nM.

With `C[C@@H]1CN(c2ncccn2)CCN1C(=O)c1ccc(-c2ccc(Cl)cc2)cc1`, the IC50 in [1] came to 57 nM.

As to `O=C(c1ccc(Oc2ccccc2)cc1)N1CCN(c2ncccn2)CC1`, the half-inhibitory concentration (IC50) in data set [1] was found to be 1950 nM.

Turning to `O=C(c1ccc(-c2ccccc2)cc1)N1CCN(c2cnccn2)CC1`, the IC50 in data set [1] stood at 1300 nM.

In the case of `O=C(c1ccc(-c2ccc(Cl)s2)cc1)N1CCN(c2ncccn2)CC1`, 150 nM corresponded to half-maximal inhibition in [1] (IC50).

Turning to `O=C(c1ccc(-c2cccc(Cl)c2)cc1)N1CCCN(c2ncccn2)CC1`, in data set [1], half-maximal inhibition (IC50) required 89 nM.

As for `CC(C)(C)C1CN(c2ncccn2)CCN1C(=O)c1ccc(-c2cccc(Cl)c2)cc1` (stereo not given), in [1], the midpoint of inhibition, the IC50, lay at 700 nM.

Take `CC1CN(c2ncccn2)CC(C)N1C(=O)c1ccc(-c2cccc(Cl)c2)cc1` (stereo not given): it took 24 nM to reach half-maximal inhibition in data set [1] (IC50).

Take `O=C(c1ccccc1-c1ccccc1)N1CCN(c2ncccn2)CC1`: half-maximal inhibition in [1] (IC50) was put at 6010 nM.

In data set [1], `CCc1ccc(-c2ccc(C(=O)N3CCN(c4ncccn4)CC3)cc2)cc1` displayed an IC50 of 77 nM.

Consider `COc1ccc(-c2ccc(C(=O)N3CCN(c4ncccn4)CC3)cc2)cc1`, for which the 50% inhibitory concentration (IC50) in data set [1] is 230 nM.

Turning to `O=C(c1ccc(-c2ccccc2)cc1)N1CCN(c2nccc(C(F)(F)F)n2)CC1`, in data set [1], the IC50 came out at 2180 nM.

For `O=C(c1ccc(-c2cccc(Cl)c2)cc1)N1CC2CCC(C1)N2c1ncccn1`, the outcome in the data set with Mus musculus [4] was inactive. The inhibition result in data set [5] is “inactive”. Moreover, the Activity entry with Mus musculus [6] and in the data set on Mus musculus [13] was “Non-toxic” each time. Also, in data set [7], the AUC(0-inf) amounted to 24000 ng·h/mL. The same molecule had a Cmax in data set [8] of 4500 ng/mL. Further, the remaining at 0.5 h in data set [9] came to 75%. Besides, the Tmax in [10] turned out to be 22.8 min. The molecule also registered a half-maximal inhibitory concentration (IC50) in data set [1] of 27 nM. Moreover, in data set [11], the Kp at 6 h was found to be 1.7. For the same molecule, the concentration at 6 h in [12] stood at 2260 ng/mL.

`Cc1ccc(-c2ccc(C(=O)N3CCN(c4ncccn4)CC3)cc2)cc1`: inhibition in data set [1] was half-maximal at 34 nM (IC50).

Turning to `O=C(c1ccc(-c2cccc(Cl)c2)cc1)N1CC2CC1CN2c1ncccn1` (stereo not given), in data set [1], it took 1340 nM to reach half-maximal inhibition (IC50).

On to `O=C(c1ccc(-c2cccc(C(F)(F)F)c2)cc1)N1CCN(c2ncccn2)CC1`, for which inhibition in [1] was half-maximal at 71 nM (IC50).

Take `O=C(c1ccc(-c2ccccc2)cc1)N1CCN(c2ccccn2)CC1`: the remaining at 0.5 h in data set [9] was determined as 53%. This molecule displayed an IC50 in [1] of 160 nM.

On to `O=C(c1ccc(-c2ccc(Cl)cc2)cc1)N1CCN(c2ncccn2)CC1`, for which the half-inhibitory concentration (IC50) in data set [1] amounted to 52 nM. The fraction unbound in data set [3] is 0.022.

On to `O=C(c1ccc(-c2cccc(Cl)c2)cc1)N1CC2CN(c3ncccn3)CC2C1` (stereo not given), for which the midpoint of inhibition in data set [1], the IC50, lay at 36 nM.

Consider `O=C(c1ccc(-c2cccc(Cl)c2)cc1)N1C2CCC1CN(c1ncccn1)C2`, for which the figures for the IC50 in data set [14], in data set [1] and in data set [16] were 6100 nM, 18 nM and greater than 10000 nM, respectively. Besides, the Activity result with Mus musculus [15] is listed as “Toxic”. Also, the remaining at 0.5 h in [9] turned out to be 70%. In addition, on hERG (KCNH2), the inhibition at 10 µM was found to be 59%.

As to `O=C(c1ccc(C2CCCCC2)cc1)N1CCN(c2ncccn2)CC1`, the half-inhibitory concentration (IC50) in data set [1] was determined as 7010 nM.

As to `CC1CN(C(=O)c2ccc(-c3ccccc3)cc2)CCN1c1ncccn1` (stereo not given), the IC50 in data set [1] stood at 477 nM.

In turn, `O=C(c1ccc(-c2cccc(Cl)c2)cc1)N1CCN(c2ncccn2)CC1CO` (stereo not given) gave an IC50 in data set [1] of 76 nM.

Take `Cc1ccccc1-c1ccc(C(=O)N2CCN(c3ncccn3)CC2)cc1`: the IC50 in data set [1] was 653 nM.

`O=C(c1ccc(-c2ccccc2)cc1)N1CCN(c2ccccc2)CC1` yielded an IC50 in data set [1] of 1480 nM.

In [1], `C[C@H]1CN(c2ncccn2)CCN1C(=O)c1ccc(-c2ccc(Cl)cc2)cc1` showed an IC50 of 21 nM.

As to `Cc1ccc(-c2ccc(C(=O)N3CCN(c4ncccn4)CC3)cc2)s1`, inhibition in data set [1] was half-maximal at 61 nM (IC50).

With `O=C(c1ccc(-c2cccc(Cl)c2)cc1)N1CCN(c2ncccn2)CC1`, the IC50 in data set [14] is 3400 nM; in data set [1], 36 nM; in [16], greater than 10000 nM. In addition, the remaining at 0.5 h in [9] came to 90%. Further, in data set [3], the fraction unbound was 0.008.

As to `O=C(c1ccc(-c2cccc(OC(F)(F)F)c2)cc1)N1CCN(c2ncccn2)CC1`, the IC50 in [1] is 73 nM.

Regarding `CC1(C)CN(c2ncccn2)CCN1C(=O)c1ccc(-c2cccc(Cl)c2)cc1`, inhibition in data set [1] was half-maximal at 53 nM (IC50).
